Changes are numbered by the printed parent chain. The source made the active and inactive calls. The rule behind the calls is not given here.
Assays:
A549 = assay: Induction of apoptosis in human A549 cells assessed as PARP cleavage at 5 and 10 uM by immunoblotting method; type: functional, cell-based
How it was run: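 A549 or HepG2 cells were treated with compound for 24 h, with or without subsequent TNFα (20 ng/mL) for 30 min. Lysates were immunoblotted for PARP cleavage as the apoptosis marker. One of three to five similar experiments shown.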

[1] = molecular target: Nuclear receptor subfamily 4immunitygroup A member 1 (Homo sapiens) (UniProt P22736); assay: Antagonist activity against Nur77 ligand binding domain (unknown origin) expressed in human MCF7 cells assessed as inhibition of all-trans-RA-induced receptor transactivation at 10 uM after 18 hrs by luciferase reporter gene based mammalian one-hybrid assay; type: cell-based
Nuclear receptor subfamily 4immunitygroup A member 1 (Homo sapiens), sequence (P22736 whole entry, the tested form may be a part): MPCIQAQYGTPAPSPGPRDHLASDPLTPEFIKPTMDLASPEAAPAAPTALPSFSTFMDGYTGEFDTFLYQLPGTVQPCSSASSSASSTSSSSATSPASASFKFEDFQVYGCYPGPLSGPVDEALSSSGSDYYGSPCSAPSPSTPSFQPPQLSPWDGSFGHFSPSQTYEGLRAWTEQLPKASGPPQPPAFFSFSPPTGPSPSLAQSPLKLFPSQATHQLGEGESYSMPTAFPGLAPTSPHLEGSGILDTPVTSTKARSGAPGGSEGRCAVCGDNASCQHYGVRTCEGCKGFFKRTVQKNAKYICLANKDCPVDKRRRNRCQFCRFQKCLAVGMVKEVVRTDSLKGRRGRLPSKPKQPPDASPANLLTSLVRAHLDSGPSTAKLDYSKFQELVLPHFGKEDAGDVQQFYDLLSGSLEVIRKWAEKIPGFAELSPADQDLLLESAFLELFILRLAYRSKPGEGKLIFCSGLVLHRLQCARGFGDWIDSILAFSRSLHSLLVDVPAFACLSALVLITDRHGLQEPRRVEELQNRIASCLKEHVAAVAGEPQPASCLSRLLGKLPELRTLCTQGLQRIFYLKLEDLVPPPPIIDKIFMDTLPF
How it was run: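 MCF-7 cells co-transfected with pG5-Luc and the pBind-LBD fusion: Nur77, RARγ or ER. Agonists were all-trans-RA 10⁻⁷ M for RARγ and Nur77, and propyl pyrazole triol 10 μM for ER. Compound at 10 μM for 18 h. Dual-luciferase read-out normalized to Renilla. Mean ± SD.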

[2] = molecular target: T1, Retinoic acid receptor RXR-alpha (Homo sapiens, UniProt P19793); assay: Antagonist activity against Myc-tagged RXRalpha ligand binding domain (unknown origin) expressed in human HEK293T cells assessed as inhibition of 9-cis-RA-induced receptor transactivation after 18 hrs by luciferase reporter gene based mammalian one-hybrid assay; type: cell-based, HEK-293T
T1 sequence (P19793 whole entry): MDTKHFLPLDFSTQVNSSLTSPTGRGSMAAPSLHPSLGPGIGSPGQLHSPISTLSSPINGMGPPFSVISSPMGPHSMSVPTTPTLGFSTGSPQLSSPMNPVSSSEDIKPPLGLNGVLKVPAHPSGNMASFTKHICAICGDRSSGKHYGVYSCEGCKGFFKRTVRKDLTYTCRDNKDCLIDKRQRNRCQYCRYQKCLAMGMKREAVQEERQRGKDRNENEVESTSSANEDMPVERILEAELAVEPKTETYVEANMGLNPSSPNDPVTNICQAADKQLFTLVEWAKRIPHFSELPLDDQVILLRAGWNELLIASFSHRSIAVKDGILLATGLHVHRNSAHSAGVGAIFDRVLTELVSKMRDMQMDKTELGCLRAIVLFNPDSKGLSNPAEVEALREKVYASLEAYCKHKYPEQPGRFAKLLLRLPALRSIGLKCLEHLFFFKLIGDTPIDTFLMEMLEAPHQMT
How it was run: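 HEK293T cells co-transfected with pG5-Luc and pBind-RXRα-LBD. […] Luciferase reporter activity measured. Mean ± SD.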

[3] = test system: T2, Retinoic acid receptor RXR-alpha (Homo sapiens), P19793 [V298S]; assay: Antagonist activity against RXRalpha V298S mutant (unknown origin) expressed in human HEK293T cells assessed as inhibition of 9-cis-RA-induced receptor transactivation at 1 to 10 uM after 18 hrs by luciferase reporter gene based mammalian one-hybrid assay; type: cell-based; conditions: HEK-293T
T2 sequence (whole entry): T1 sequence (P19793 whole entry) with V298S
How it was run: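 HEK-293T cells co-transfected with pG5-Luc and an RXRα mutant vector (V298S as pBind fusion; A272W, C432W LBP mutants). […] Luciferase read-out. Mean ± SD.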

[4] = test system: T3, Retinoic acid receptor RXR-alpha (Homo sapiens), P19793 [A272W]; assay: Antagonist activity against RXRalpha A272W/F313A mutant (unknown origin) expressed in human HEK293T cells assessed as inhibition of constitutive receptor transactivation at 1 to 10 uM after 18 hrs by luciferase reporter gene based mammalian one-hybrid assay; conditions: HEK-293T
T3 sequence (whole entry): T1 sequence (P19793 whole entry) with A272W

[5] = molecular target: Retinoic acid receptor gamma (Homo sapiens) (UniProt P13631); assay: Antagonist activity against RARgamma ligand binding domain (unknown origin) expressed in human MCF7 cells assessed as inhibition of ATRA-induced receptor transactivation at 10 uM after 18 hrs by luciferase reporter gene based mammalian one-hybrid assay
Retinoic acid receptor gamma (Homo sapiens), sequence (P13631 whole entry, looked up, the tested form may be a part): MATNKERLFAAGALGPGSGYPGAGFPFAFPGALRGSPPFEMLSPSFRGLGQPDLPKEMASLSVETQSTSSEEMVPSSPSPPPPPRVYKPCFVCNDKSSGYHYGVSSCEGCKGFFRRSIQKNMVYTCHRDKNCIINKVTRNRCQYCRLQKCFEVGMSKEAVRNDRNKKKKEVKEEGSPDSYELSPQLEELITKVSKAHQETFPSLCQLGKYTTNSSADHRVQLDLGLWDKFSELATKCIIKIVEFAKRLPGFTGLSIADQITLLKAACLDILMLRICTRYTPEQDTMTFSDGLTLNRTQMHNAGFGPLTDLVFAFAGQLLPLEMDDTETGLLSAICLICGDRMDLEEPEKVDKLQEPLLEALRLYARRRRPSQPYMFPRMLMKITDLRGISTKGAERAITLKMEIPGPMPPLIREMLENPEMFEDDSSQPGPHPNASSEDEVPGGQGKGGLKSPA

MCF7 = assay: Growth inhibition of tRXRalpha stably expressing human MCF7 cells at 2 to 10 uM after 48 hrs by MTT assay; type: functional, cell-based
[6] = molecular target: T4, Retinoic acid receptor RXR-alpha (Homo sapiens) (UniProt P19793); assay: Antagonist activity against RXRalpha in TNFalpha-stimulated human PC3 cells assessed as inhibition of AKT phosphorylation at 5 and 10 uM pre-treated for 24 hrs before TNFalpha addition by Western blotting method; type: cell-based; conditions: PC-3
T4 sequence (whole entry): T1 sequence (P19793 whole entry)

inhibition [1]: inactive | IC50 [2]: 2.45 µM | inhibition [3]: inactive | inhibition [4]: Dose-dependent effect | inhibition [5]: Active | inhibition [6]: Active
SMILES: Cc1cc(=O)oc2c(/C=N/NC(=O)CSc3nc4ccccc4s3)c(O)ccc12
Activity (A549): Active | growth inhibition (GI) (MCF7): Active

— ChEMBL document CHEMBL3352174, “Identification of a New RXRα Antagonist Targeting the Coregulator-Binding Site” (ACS Med Chem Lett, 2014)
